Cl transport mod – modulators of human KCC2 chloride dependent transport; actives 2.2% (n = 190,000); KCC2 cells, thallium flux FluoZin-2 fluorescence; AID 1456; B-score of Tl+ flux slope (higher = more flux/activation; lower = inhibition) at 10 µM; Q9H2X9;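 active = thallium flux slope and its plate-corrected score both differing from the plate sample mean at a set confidence after two filtering rounds, in either direction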;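 also: slope of fluorescence scaled to starting intensity during 10 to 20 s after thallium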
KCNQ1 act – human KCNQ1 channel potentiation or activation; P51787; CHO-K1 KCNQ1, thallium flux FluxOR fluorescence; stronger effect = higher value; B-score at 10 µM; actives 0.35% (n = 310,000); AID 2648;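 active = fluorescence ratio B-score, a plate-corrected score, at least three library SD, with initial intensity B-score within 5 SD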
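Schedule – 37 °C overnight plating, 90-min dark dye load, 20-min compound pretreatment · System – stable KCNQ1 CHO-K1 line · Probe or stimulus – thallium- and potassium-containing depolarizing buffer · Measured by – kinetic FluxOR fluorescence, 10 s baseline plus 110 s post-stimulus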
KCNK9 block – human KCNK9 channel inhibition; HEK293 KCNK9, FluxOR thallium flux fluorescence; stronger effect = lower value; AID 488922; actives 1.2% (n = 310,000); B-score at 10 µM;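 active = ratio B-score over 3 SD below the library mean, with starting fluorescence within 5 SD of its mean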;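 also: negative B-score means less thallium flux so channel inhibition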
Target sequence (Q9NPC2 whole entry, looked up): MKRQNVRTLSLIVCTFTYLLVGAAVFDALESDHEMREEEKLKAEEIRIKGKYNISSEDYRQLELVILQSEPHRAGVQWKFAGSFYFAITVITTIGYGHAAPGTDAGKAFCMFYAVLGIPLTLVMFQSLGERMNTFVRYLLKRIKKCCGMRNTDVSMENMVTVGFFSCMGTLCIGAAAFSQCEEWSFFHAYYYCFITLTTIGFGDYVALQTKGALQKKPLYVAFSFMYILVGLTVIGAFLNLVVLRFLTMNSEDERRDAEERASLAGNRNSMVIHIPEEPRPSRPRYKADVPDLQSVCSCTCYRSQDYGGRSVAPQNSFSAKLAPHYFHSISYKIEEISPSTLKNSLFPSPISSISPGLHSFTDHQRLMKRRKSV
KCNK3 inh – human KCNK3 channel inhibition, primary screen. B-score at 10 µM. O14649. CHO-KCNK3 thallium flux, FluxOR fluorescence; stronger effect = lower value. actives 0.84% (n = 340,000). AID 602410;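 active = B-score under library mean minus 4 SD, starting fluorescence ratio at most library mean plus 5 SD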;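 also: more negative B-score means stronger inhibition of thallium flux through KCNK3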
Target sequence (O14649 whole entry, looked up): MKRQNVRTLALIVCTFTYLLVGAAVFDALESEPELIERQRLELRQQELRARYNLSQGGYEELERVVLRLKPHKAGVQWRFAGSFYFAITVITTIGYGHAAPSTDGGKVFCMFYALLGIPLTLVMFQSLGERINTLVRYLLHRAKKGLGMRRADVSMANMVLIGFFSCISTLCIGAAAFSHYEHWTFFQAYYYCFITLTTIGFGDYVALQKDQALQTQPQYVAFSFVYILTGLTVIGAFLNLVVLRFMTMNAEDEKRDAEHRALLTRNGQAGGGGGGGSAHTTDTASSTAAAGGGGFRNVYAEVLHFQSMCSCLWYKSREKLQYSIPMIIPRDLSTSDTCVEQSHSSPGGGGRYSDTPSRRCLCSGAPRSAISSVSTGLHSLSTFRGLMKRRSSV
hERG rescue – hERG (human) protection from proarrhythmic block; Q12809; CHO-hERG, FluxOR thallium flux, dofetilide IC70 present; actives 0.51% (n = 310,000); activation (rescue from dofetilide block), less the hit threshold, % at 10 µM;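 active = activation above the mean of controls blocked by dofetilide plus 5 SD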;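 also: thallium influx through hERG after potassium depolarization seen as dye fluorescence rise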
KCNQ1 block – human KCNQ1 channel inhibition; P51787; CHO-K1 KCNQ1, FluxOR thallium flux fluorescence; stronger effect = higher value; B-score at 10 µM; actives 1.3% (n = 310,000);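 active = compounds whose thallium flux B-score, printed positive for inhibition, exceeds three library SD while starting fluorescence stays within three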;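 also: channel opened by potassium depolarization with thallium stimulus after 20 min compound exposure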
KCNK9 inh conf – human KCNK9 inhibitor confirmation. shares compounds with KCNK9 block. HEK293 KCNK9 cells, FluxOR thallium flux fluorescence. inhibition, % at 10 µM. actives 43% (n = 4,900);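 active = thallium signal inhibited by more than 5 SD of the compound-free buffer control wells, on both duplicate plates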
Kir21 sel – mouse Kir2.1 off-target activity of KCNK9 modulators; Kir2.1 cells, FluxOR thallium flux fluorescence; shares compounds with KCNK9 block; inhibition, % at 10 µM; AID 492993; actives 4% (n = 4,900);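 active = thallium signal drop more than 5 SD beyond the mean of the no-compound control wells, seen in both duplicate plates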;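 also: signal is fluorescence rise after thallium addition divided by baseline fluorescence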
HEK293 Tl ctr – second check of KCNK9 modulator effects in non-induced HEK293 cells; shares compounds with KCNK9 block; FluxOR thallium flux; inhibition, % at 10 µM; actives 40% (n = 4,900);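 active = thallium signal drop beyond 5 SD of the untreated control mean, on both duplicate plates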
KCNK3 confirm – human KCNK3 channel inhibition, confirmation assay | shares compounds with KCNK3 inh | CHO-KCNK3 thallium flux, FluxOR fluorescence; 0% buffer, 100% carvedilol maximal block | ratio percent of control, % at 10 µM | actives 99% (n = 2,400) | AID 651638;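 active = ratio percent of control, averaged over triplicates, above buffer control mean plus 5 SD, cut at about 64% in these data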;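 also: ratio is the fluorescence rise from min to max over baseline after thallium stimulus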
KCNK3 noninduced – activity in cells without induced KCNK3 expression; thallium flux ratio (lower = more inhibition) at 10 µM; non-induced KCNK3 parental cells, FluxOR thallium flux; stronger effect = lower value; actives 40% (n = 2,400); AID 651747; shares compounds with KCNK3 inh;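 active = thallium flux ratio, averaged over three wells, more than 5 SD below the buffer control mean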;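 also: host cells are CHO cells without KCNK3 induction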
Numbers stand for hits. Sampled rows, rich in hits. Any-hit rate of the full collection: about 4.1%.

What do the screens show for `C=C(C)Cn1c(=O)c2c(nc3n2CC(C)CN3Cc2ccccc2)n(C)c1=O` (centres undefined)?
KCNQ1 act: inactive; KCNK9 block: inactive; KCNK3 inh: inactive; hERG rescue: inactive; KCNQ1 block: inactive

Results for Cc1ccc2c(CN(C)Cc3ccccc3)cc(=O)oc2c1C ?
KCNQ1 act: inactive; KCNK9 block: inactive; KCNK3 inh: -9.35; hERG rescue: inactive; KCNQ1 block: inactive; KCNK9 inh conf: inactive; Kir21 sel: inactive; HEK293 Tl ctr: inactive; KCNK3 confirm: 92.0; KCNK3 noninduced: inactive

Results for O=C1c2ccccc2C2(c3ccccc3)NCCCN12 (centres undefined) ?
Cl transport mod: inactive; KCNQ1 act: inactive; KCNK9 block: inactive; KCNK3 inh: inactive; hERG rescue: inactive; KCNQ1 block: inactive

Results for Clc1cccc(N2CCN(Cc3nc(-c4ccccc4)no3)CC2)c1 ?
Cl transport mod: inactive; KCNQ1 act: inactive; KCNK9 block: inactive; KCNK3 inh: inactive; hERG rescue: inactive; KCNQ1 block: inactive; KCNK9 inh conf: inactive; Kir21 sel: inactive; HEK293 Tl ctr: inactive

What do the screens show for `C=CCSc1nc(N)c(C(=O)Nc2ccccc2OC)cc1C(=O)Nc1ccccc1`?
Cl transport mod: inactive; KCNQ1 act: inactive; KCNK9 block: -8.7; KCNK3 inh: -11; hERG rescue: inactive; KCNQ1 block: inactive; KCNK9 inh conf: 27.0%; Kir21 sel: inactive; HEK293 Tl ctr: inactive; KCNK3 confirm: 107.3; KCNK3 noninduced: inactive

Results for CSc1ccc(CN(C)C(=O)C(c2ccccc2)c2ccccc2)cc1 ?
KCNQ1 act: inactive; KCNK9 block: inactive; KCNK3 inh: -9.97; hERG rescue: inactive; KCNQ1 block: inactive; KCNK3 confirm: 126.3; KCNK3 noninduced: 0.126

What do the screens show for `Brc1cccc(-c2nnc3n2CCCCC3)c1`?
Cl transport mod: inactive; KCNQ1 act: inactive; KCNK9 block: inactive; KCNK3 inh: inactive; hERG rescue: inactive; KCNQ1 block: inactive

How did O=C(NNC(=O)c1sccc1-n1cccc1)c1ccccc1 do in these assays?
Cl transport mod: inactive; KCNQ1 act: inactive; KCNK9 block: inactive; KCNK3 inh: inactive; hERG rescue: inactive; KCNQ1 block: inactive

How did C(=C\c1ccccc1)/CN1CCN(Cc2nc(Cc3ccccc3)no2)CC1 do in these assays?
Cl transport mod: inactive; KCNQ1 act: inactive; KCNK9 block: inactive; KCNK3 inh: inactive; hERG rescue: inactive; KCNQ1 block: inactive; KCNK9 inh conf: inactive; Kir21 sel: inactive; HEK293 Tl ctr: inactive

How did Cc1ccc(C(=O)Nc2nnc(-c3ccncc3)o2)cc1 do in these assays?
Cl transport mod: inactive; KCNQ1 act: inactive; KCNK9 block: inactive; KCNK3 inh: inactive; hERG rescue: inactive; KCNQ1 block: inactive

What do the screens show for `Cc1ccc(S(=O)(=O)n2nc(OC(=O)c3ccccc3C)cc2N)cc1`?
KCNQ1 act: inactive; KCNK9 block: -17.9; KCNK3 inh: -14.7; hERG rescue: inactive; KCNQ1 block: inactive; KCNK9 inh conf: 69.5%; Kir21 sel: inactive; HEK293 Tl ctr: 74.5%; KCNK3 confirm: 116.7; KCNK3 noninduced: inactive

How did CC(C)(C)c1cc(NC(=O)COC(=O)c2nccnc2N)n(-c2ccccc2)n1 do in these assays?
KCNQ1 act: inactive; KCNK9 block: -8.62; KCNK3 inh: -9.08; hERG rescue: inactive; KCNQ1 block: inactive; KCNK9 inh conf: 51.5%; Kir21 sel: inactive; HEK293 Tl ctr: 31.5%; KCNK3 confirm: 94.3; KCNK3 noninduced: inactive

Results for COC(=O)c1cn(CCOc2ccccc2OC)c2ccccc12 ?
Cl transport mod: inactive; KCNQ1 act: inactive; KCNK9 block: inactive; KCNK3 inh: inactive; hERG rescue: inactive; KCNQ1 block: inactive

What do the screens show for `CCOc1ccc(N2CC(NC(=O)c3ccc4ccccc4c3)CC2=O)cc1` (centres undefined)?
KCNQ1 act: inactive; KCNK9 block: inactive; KCNK3 inh: inactive; hERG rescue: inactive; KCNQ1 block: inactive

What do the screens show for `O=C(OCC(=O)N(CCc1ccccc1)Cc1ccccc1)c1ccccc1NCCO`?
KCNQ1 act: inactive; KCNK9 block: -9.48; KCNK3 inh: -9.93; hERG rescue: inactive; KCNQ1 block: inactive; KCNK9 inh conf: 55.5%; Kir21 sel: inactive; HEK293 Tl ctr: inactive; KCNK3 confirm: 95.0; KCNK3 noninduced: inactive

What do the screens show for `CC(C)OC(=O)CSc1nc(Cc2ccccc2)nc2ccccc12`?
Cl transport mod: inactive; KCNQ1 act: inactive; KCNK9 block: -15.4; KCNK3 inh: -10.7; hERG rescue: inactive; KCNQ1 block: inactive; KCNK9 inh conf: 57.5%; Kir21 sel: 35.5%; HEK293 Tl ctr: 38.0%; KCNK3 confirm: 96.7; KCNK3 noninduced: inactive

Results for O=C(O)CN1C(=O)/C(=C\c2ccccc2OCc2ccc(Cl)cc2Cl)SC1=S ?
KCNQ1 act: inactive; KCNK9 block: inactive; KCNK3 inh: inactive; hERG rescue: inactive; KCNQ1 block: inactive

Results for COc1ccc(C(=O)NC(=S)Nc2ccc(CN3CCOCC3)cc2)cc1Br ?
KCNQ1 act: inactive; KCNK9 block: inactive; KCNK3 inh: inactive; hERG rescue: inactive; KCNQ1 block: inactive; KCNK9 inh conf: inactive; Kir21 sel: inactive; HEK293 Tl ctr: inactive

How did CN(C)Cc1c(C(=O)N/N=C/C2CC=CCC2)nnn1-c1nonc1N (centres undefined) do in these assays?
KCNQ1 act: inactive; KCNK9 block: inactive; KCNK3 inh: inactive; hERG rescue: inactive; KCNQ1 block: inactive

What do the screens show for `O=C(CN1C(=O)/C(=C\c2ccco2)SC1=S)Nc1ccc(O)cc1C(=O)O`?
KCNQ1 act: inactive; KCNK9 block: inactive; KCNK3 inh: inactive; hERG rescue: inactive; KCNQ1 block: inactive

How did COC(/C(=N/O)c1ccc(Cl)cc1)c1ccccc1 (centres undefined) do in these assays?
KCNQ1 act: inactive; KCNK9 block: -10.1; KCNK3 inh: -9.66; hERG rescue: inactive; KCNQ1 block: 11; KCNK9 inh conf: 38.5%; Kir21 sel: inactive; HEK293 Tl ctr: 48.0%; KCNK3 confirm: 114.3; KCNK3 noninduced: 0.158

What do the screens show for `O=[N+]([O-])c1ccc(SCc2ccco2)cc1N1CCOCC1`?
Cl transport mod: inactive; KCNQ1 act: inactive; KCNK9 block: inactive; KCNK3 inh: inactive; hERG rescue: inactive; KCNQ1 block: inactive; KCNK9 inh conf: inactive; Kir21 sel: inactive; HEK293 Tl ctr: inactive

Source: PubChem
